In assay [1] the test system is Leishmania donovani. The experiment in a line: Evaluated for antiparasitic activity against Leishmania donovani; NA is Not active. The class given is functional, organism-based. The method in brief: (§1)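 L. donovani (strain MHOM/ET/67/L82) amastigotes from hamster passage, used to infect starch-elicited peritoneal macrophages from female CD1 mice (4 × 10⁴/well, RPMI-1640 + 10% HIFCS) at 10:1 after 24 h adherence. Drug given as a 3-fold dilution series, top concentration ~30 µM, quadruplicate, 5 days. Read-out is % macrophages cleared of amastigotes versus untreated control. Sodium stibogluconate serves as control.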

Assay [2] has as its system Trypanosoma brucei. The experiment in a line: Evaluated for antiparasitic activity against brucei trypomastigotes; NA is Not active. The class given is functional, organism-based. The method in brief: (§2)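 T. brucei S427 bloodstream trypomastigotes in HMI-18 + 20% HIFCS, seeded at 2 × 10⁵/mL mixed with equal volume of compound. Compound given as a 3-fold dilution series from 30 µM top, triplicate, 3 days at 37 °C, 5% CO₂. Growth measured by tetrazolium colorimetric assay on day 3 and expressed as % inhibition versus untreated control. Pentamidine serves as positive control.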

The test system of assay [3] is Trypanosoma cruzi. The experiment in a line: Compound is evaluated for antiparasitic activity against Trypanosoma cruzi amastigotes. The class given is functional. The method in brief:
(§3)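 T. cruzi (strain MHOM/BR/OO/Y) trypomastigotes, MDCK-derived, used to infect starch-elicited peritoneal macrophages from female CD1 mice (4 × 10⁴/well, RPMI-1640 + 10% HIFCS) at 5:1 after 24 h. Drug given as a 3-fold dilution series up to ~30 µM, quadruplicate, 3 days. Activity is scored as % macrophages cleared of amastigotes relative to untreated control. Nifurtimox serves as control.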

The next assay concerns K562. In words: Tested for cytotoxicity in human K562 cells. The class given is functional. Particulars: read-out: ID50 (the source's name). The method in brief:
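K562 human CML cells in RPMI + 10% fetal calf serum at 37 °C, 5% CO₂, humidified. Exposed to compound for 5 days. Viability read by the semi-automated NCI MTT-type (Mosmann) tetrazolium assay, run by an external institute.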

Assay [4] relates to Leishmania donovani. In words: Evaluated for antiparasitic activity against Leishmania donovani. The class given is functional. The procedure, abridged:
as §1

Assay [5] concerns Trypanosoma brucei. The experiment in a line: Evaluated for antiparasitic activity against brucei trypomastigotes. The class given is functional. As to conditions: read-out: ED50 (the source's name). The procedure, abridged:
as §2

Assay [6] relates to Trypanosoma brucei. The experiment in a line: Compound is evaluated for antiparasitic brucei trypomastigotes percent inhibition is given in parentheses. The class given is functional. Particulars: read-out: ED50 (the source's name). The procedure, abridged:
as §2

In assay [7] the test system is Trypanosoma cruzi. The experiment in a line: Evaluated for antiparasitic activity against Trypanosoma cruzi amastigotes; NA is Not active. The class given is functional, organism-based. The procedure, abridged:
as §3

Assay [8] has as its system Leishmania donovani. The experiment in a line: Compound is evaluated for antiparasitic activity against Leishmania donovani. The class given is functional. The procedure, abridged:
as §1

The subject of assay [9] is Trypanosoma cruzi. In words: Compound is evaluated for antiparasitic activity against Trypanosoma cruzi. The class given is functional. The procedure, abridged: as §3
Assay [10] deals with Trypanosoma cruzi. The experiment in a line: Compound is evaluated for antiparasitic activity against Trypanosoma cruzi amastigotes. The class given is functional. The method in brief:
as §3

The source made the active and inactive calls. No cut-off for these calls is given here.

These results are taken from ChEMBL document CHEMBL1132941, “Structure-activity study on the in vitro antiprotozoal activity of glutathione derivatives” (2000).

Turning to `COC(=O)CNC(=O)C(CSCc1ccc(Br)cc1)NC(=O)CCC(NC=O)C(=O)OC` (stereo not given), the NA entry with Leishmania donovani [1] and in the assay with Trypanosoma brucei [2] was “inactive” in each case. The Inhibition in the assay on Trypanosoma cruzi [3] amounted to 12%. In addition, the IC50 in the assay with K562 is > 50 µM.
Take `COC(=O)CNC(=O)C(CSc1ccc([N+](=O)[O-])cc1[N+](=O)[O-])NC(=O)CCC(NC(=O)OCc1ccccc1)C(=O)OC` (stereo not given): the ED50 in the assay on Leishmania donovani [4] was > 30 µM. Besides, the IC50 with K562 was found to be 23.4 µM. In addition, in the assay with Trypanosoma brucei [5], the EC50 was found to be 16.2 µM.
Take `COC(=O)CNC(=O)C(CSC(=O)OCc1ccccc1)NC(=O)CCC(NC(=O)OCc1ccccc1)C(=O)OC` (stereo not given): the IC50 in the assay on K562 turned out to be 1.26 µM. Also, the EC50 with Trypanosoma brucei [5] was 17 µM.
Take `CCCCOC(=O)CNC(=O)C(CSc1ccc([N+](=O)[O-])cc1[N+](=O)[O-])NC(=O)CCC(NC(=O)OCc1ccccc1)C(=O)OCCCC` (stereo not given): in the assay on Leishmania donovani [4], the ED50 was > 30 µM. In addition, the IC50 in the assay with K562 came out at 21.8 µM. For the same molecule, the EC50 in the assay with Trypanosoma brucei [5] came out at 1.07 µM.
As to `COC(=O)CNC(=O)C(CSCc1ccc(Br)cc1)NC(=O)CCC(NC(=O)OCc1ccccc1)C(=O)OC` (stereo not given), the EC50 in the assay with Trypanosoma brucei [6] is > 30 µM. In the assay with K562, the IC50 came to 16.7 µM.
For the molecule `NC(=O)CNC(=O)C(CSCc1ccc(Br)cc1)NC(=O)CCC(NC(=O)OCc1ccccc1)C(=O)O` (stereo not given), the NA entry in the assay on Leishmania donovani [1], in the assay on Trypanosoma brucei [2] and in the assay with Trypanosoma cruzi [7] was “inactive” each time. Further, the IC50 in the assay on K562 is > 50 µM.
As to `CC(=O)NC(CCC(=O)NC(CSCc1ccc(Br)cc1)C(=O)NCC(=O)O)C(=O)O` (stereo not given), the NA entry in the assay with Leishmania donovani [1] and with Trypanosoma cruzi [7] was “inactive” in each case. In the assay on K562, the IC50 is > 50 µM. Besides, the EC50 with Trypanosoma brucei [5] was > 30 µM.
Consider `CCCOC(=O)CNC(=O)C(CSc1ccc([N+](=O)[O-])cc1[N+](=O)[O-])NC(=O)CCC(NC(=O)OCc1ccccc1)C(=O)OCCC` (stereo not given), for which the ED50 in the assay with Leishmania donovani [4] is > 30 µM. Also, in the assay with K562, the IC50 stood at 17.6 µM. Also, the EC50 with Trypanosoma brucei [5] came out at 6 µM.
Take `CCCCOC(=O)CNC(=O)C(CSCc1ccc(Br)cc1)NC(=O)CCC(NC(=O)OCc1ccccc1)C(=O)OCCCC` (stereo not given): the Inhibition with Leishmania donovani [8] was 68%. Besides, the IC50 with K562 was 16.7 µM. Further, the EC50 in the assay with Trypanosoma brucei [5] was found to be 1.9 µM.
`O=C(CCC(NC(=O)OCc1ccccc1)C(=O)OC1CCCCC1)NC(CSc1ccc([N+](=O)[O-])cc1[N+](=O)[O-])C(=O)NCC(=O)OC1CCCCC1` (stereo not given) showed an ED50 in the assay with Trypanosoma cruzi [9] of 3 µM. In addition, in the assay on K562, the IC50 came to 15.9 µM. Further, the EC50 in the assay with Trypanosoma brucei [5] stood at 0.19 µM.
For `N[C@@H](CCC(=O)N[C@@H](CSCc1ccc(Br)cc1)C(=O)NCC(=O)O)C(=O)O`, the NA result in the assay on Leishmania donovani [1] and in the assay with Trypanosoma cruzi [7] was “inactive” in each case. In the assay on K562, the IC50 is > 50 µM. The EC50 in the assay on Trypanosoma brucei [5] is > 30 µM.
On to `O=C(O)CNC(=O)C(CSCc1ccc(Br)cc1)NC(=O)CCC(NC(=O)OCc1ccccc1)C(=O)O` (stereo not given), for which the NA entry in the assay with Leishmania donovani [1] and with Trypanosoma cruzi [7] was “inactive” each time. Further, in the assay with K562, the IC50 was > 50 µM. Besides, the EC50 in the assay on Trypanosoma brucei [5] was > 30 µM.
With `CCCCCCOC(=O)CNC(=O)C(CSc1ccc([N+](=O)[O-])cc1[N+](=O)[O-])NC(=O)CCC(NC(=O)OCc1ccccc1)C(=O)OCCCCCC` (stereo not given), the ED50 in the assay with Trypanosoma cruzi [9] was < 50 µM; in the assay on Leishmania donovani [4], > 50 µM. For the same molecule, in the assay with K562, the IC50 was > 50 µM. For the same molecule, the EC50 with Trypanosoma brucei [5] was 5.8 µM.
As to `NC(=O)CNC(=O)C(CSCc1ccc(Br)cc1)NC(=O)CCC(NC(=O)OCc1ccccc1)C(N)=O` (stereo not given), the NA entry with Leishmania donovani [1] and in the assay on Trypanosoma cruzi [7] was “inactive” each time. Besides, the IC50 in the assay with K562 is > 50 µM. The EC50 in the assay with Trypanosoma brucei [5] was > 30 µM.
As to `COC(=O)CNC(=O)C(CSC(=O)OCc1ccccc1)NC(=O)CCC(NC(C)=O)C(=O)OC` (stereo not given), in the assay on K562, the IC50 was > 50 µM. In addition, the EC50 in the assay on Trypanosoma brucei [5] came out at 3.2 µM.
With `CCCCCCCCOC(=O)CNC(=O)C(CSc1ccc([N+](=O)[O-])cc1[N+](=O)[O-])NC(=O)CCC(NC(=O)OCc1ccccc1)C(=O)OCCCCCCCC` (stereo not given), in the assay on Leishmania donovani [4], the ED50 was > 50 µM. In addition, the IC50 with K562 turned out to be 24.7 µM.
Consider `COC(=O)CNC(=O)C(CSCc1ccc(Br)cc1)NC(=O)CCC(N)C(=O)O` (stereo not given), for which the NA entry with Leishmania donovani [1] and in the assay on Trypanosoma cruzi [7] was “inactive” each time. Further, the IC50 in the assay on K562 is > 50 µM. For the same molecule, in the assay on Trypanosoma brucei [5], the EC50 was > 30 µM.
`O=CNC(CCC(=O)NC(CSCc1ccc(Br)cc1)C(=O)NCC(=O)O)C(=O)O` (stereo not given): in the assay on Trypanosoma cruzi [10], the Inhibition stood at 11%. The NA entry in the assay on Leishmania donovani [1] and with Trypanosoma brucei [2] was “inactive” throughout. Besides, the IC50 in the assay with K562 was > 50 µM.
In the case of `NC(=O)CNC(=O)C(CSCc1ccc(Br)cc1)NC(=O)CCC(N)C(=O)O` (stereo not given), the NA result with Leishmania donovani [1] and with Trypanosoma cruzi [7] was “inactive” in each case. Also, the IC50 in the assay with K562 was > 50 µM. The EC50 in the assay with Trypanosoma brucei [5] is < 30 µM.
Regarding `COC(=O)CNC(=O)C(CSCc1ccc(Br)cc1)NC(=O)CCC(NC(=O)OCc1ccccc1)C(=O)O` (stereo not given), the NA entry with Leishmania donovani [1], with Trypanosoma brucei [2] and in the assay with Trypanosoma cruzi [7] was “inactive” in each case. The IC50 with K562 is > 50 µM.
Regarding `COC(=O)CNC(=O)C(CSCc1ccc(Br)cc1)NC(=O)CCC(N)C(=O)OC` (stereo not given), the Inhibition in the assay with Leishmania donovani [8] amounted to 8.7%. Moreover, the NA entry with Trypanosoma brucei [2] and in the assay on Trypanosoma cruzi [7] was “inactive” throughout. For the same molecule, in the assay with K562, the IC50 was > 50 µM.
In turn, `NC(=O)CNC(=O)C(CSCc1ccc(Br)cc1)NC(=O)CCC(N)C(N)=O` (stereo not given) returned an Inhibition in the assay with Leishmania donovani [8] of 4%. Besides, the NA result with Trypanosoma brucei [2] and in the assay with Trypanosoma cruzi [7] was “inactive” in each case. Also, in the assay with K562, the IC50 was > 50 µM.
